Results taken from publication PMC6089219 (ACS chemical biology, 2018).

T1: human ALDH1A2 (Homo sapiens, UniProt O94788)
T1 sequence (O94788 27-518): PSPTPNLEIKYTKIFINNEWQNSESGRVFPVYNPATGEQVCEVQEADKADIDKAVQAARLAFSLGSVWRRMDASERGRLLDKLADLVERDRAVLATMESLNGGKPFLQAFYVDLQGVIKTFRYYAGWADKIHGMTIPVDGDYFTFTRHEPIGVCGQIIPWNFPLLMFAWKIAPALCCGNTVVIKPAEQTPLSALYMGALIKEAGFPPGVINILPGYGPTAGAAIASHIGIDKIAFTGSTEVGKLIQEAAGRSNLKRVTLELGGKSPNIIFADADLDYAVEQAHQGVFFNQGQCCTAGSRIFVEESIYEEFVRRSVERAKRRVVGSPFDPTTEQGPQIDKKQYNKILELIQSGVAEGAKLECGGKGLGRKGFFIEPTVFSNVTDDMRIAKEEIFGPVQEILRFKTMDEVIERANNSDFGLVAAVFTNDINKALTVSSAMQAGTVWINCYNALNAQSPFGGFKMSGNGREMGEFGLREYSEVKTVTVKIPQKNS

B1: human ALDH1A2 (residues 27-518) (enzyme, UniProt O94788 27-518, looked up)
chain: T1 sequence (O94788 27-518)

Experiments:
[1] = biological target: T1, human ALDH1A2; assay: Differential scanning fluorimetry; format: binding; conditions: for DSF ΔTm (°C); (−) NAD: 200 μM compound, 4 μM ALDH1A2, absence of NAD, single experiment in quadruplicate
How it was run: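 Truncated human ALDH1A2 (residues 27–518) expressed in E. coli BL21Star (DE3), His-tag removed by PreScission protease, purified as a tetramer. Fluorescence read at 620 nm (ROX channel) during thermal melt, in quadruplicate. ΔTm taken against unliganded enzyme with 2% DMSO.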

[2] = biological target: the molecule itself; assay: crystal structure

Molecule	DSF ΔTm (°C); (−) NAD [1]	further results
CS(=O)(=O)c1ccc(-c2nn(-c3ccc(C#N)cc3)cc2C(=O)Nc2cccc(F)c2)cc1 [CM121]	5.4 ± 0.15 °C	–
NC(=O)c1ccc[n+]([C@@H]2O[C@H](COP(=O)([O-])OP(=O)(O)OC[C@H]3O[C@@H](n4cnc5c(N)ncnc54)[C@H](O)[C@@H]3O)[C@@H](O)[C@H]2O)c1 [NAD]	–	DSF ΔTm (°C); (+) NAD ([1]; 1 mM NAD+ alone, no inhibitor): 2.6 ± 0.04 °C
O=C(NCCCCCCCCNC(=O)C(Cl)Cl)C(Cl)Cl [WIN18,446, reference compound]	7.6 ± 0.17 °C	–
B1	–	stoichiometry N [2]: 4
